Data: publication PMC2212458 (The Journal of Experimental Medicine, 1998)

Key:
[1] = system: gp100-reactive T cells with EL-4 thymoma cells; assay: Recognition of peptide-pulsed EL-4 at limiting concentrations, IFN-γ ELISA; type: cell-based; details: human versus mouse epitope
H-2D^b = H-2D^b (Mus musculus, UniProt P01899); assay: MHC class I stabilization assay on RMA/S cells; type: binding
Outline: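 RMA/S cells (TAP-deficient, H-2b) preincubated 24 h at room temperature, then pulsed with peptides across a concentration range, with control peptides, at room temperature (25°C). Next, 4 h at 37°C to allow turnover of empty class I. Stained with FITC anti-H-2Db mAb KH95 for 1 h at 4°C and analysed by flow cytometry. Expressed as percentage of maximal stabilization at 100 μM.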

Chain of H-2D^b (P01899 whole entry, looked up): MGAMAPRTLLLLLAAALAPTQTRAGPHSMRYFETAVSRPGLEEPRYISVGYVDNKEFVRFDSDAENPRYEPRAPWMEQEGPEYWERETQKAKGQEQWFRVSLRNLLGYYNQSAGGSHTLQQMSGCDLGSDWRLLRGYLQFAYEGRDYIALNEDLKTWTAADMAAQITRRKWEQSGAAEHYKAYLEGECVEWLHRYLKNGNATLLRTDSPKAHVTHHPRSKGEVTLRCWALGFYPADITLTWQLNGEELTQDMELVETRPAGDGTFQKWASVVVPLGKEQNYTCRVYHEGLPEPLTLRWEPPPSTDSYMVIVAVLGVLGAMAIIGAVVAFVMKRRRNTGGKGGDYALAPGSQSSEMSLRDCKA

affinity for H-2D^b (H-2D^b; compared with mgp100_25–33, Fig. 6): dramatically increased affinity
increase in ability to stabilize “empty” D^b on RMA-S cells (H-2D^b; human versus mouse epitope): 2 log
Sequence: KVPRNQDWL [hgp100_25–33]
increase in ability to trigger interferon γ release by T cells [1]: 3 log
